Measurements: ChEMBL document CHEMBL1128718, “2-Substituted penems with amino acid-related side chains: synthesis and antibacterial activity of a new series of beta-lactam antibiotics” (1995)
Converted amounts (≈) assume the structure as drawn.

Tests used:
Type in all cases: functional
Staphylococcus aureus [1] = experiment: In vitro antibacterial activity against Sa(I) Staphylococcus aureus ATCC 29213
How it was run: (§1)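 MIC was determined in Mueller Hinton 2 medium with an inoculum of 10⁴ cells/mL and incubation for 24 h at 37 °C. Strains: Sa(I) is S. aureus ATCC 29213; Sa MR(I) is a heterogeneous methicillin-resistant S. aureus; Sa MR(II) is a homogeneous methicillin-resistant S. aureus.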

Staphylococcus aureus [2] = experiment: In vitro antibacterial activity against Sa MR(I) heterogeneous methicillin resistant Staphylococcus aureus; how it was run: as §1
Staphylococcus aureus [3] = experiment: In vitro antibacterial activity against Sa MR(II) homogeneous methicillin resistant Staphylococcus aureus; how it was run: as §1
Escherichia coli [4] = experiment: In Vitro antibacterial activity against (Ec TEM2) Escherichia coli […] strain
How it was run: (§2)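 Panel of standard ATCC strains plus modified strains: methicillin-resistant, hyperpermeable, β-lactamase-producing (TEM1, TEM2, SHV) and β-lactamase-lacking. MIC determined in Mueller Hinton 2 medium, inoculum 10⁴ cells/mL, incubated 24 h at 37 °C.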

Pseudomonas aeruginosa [5] = experiment: In Vitro antibacterial activity against (Pa G242) hyperpermeable Pseudomonas aeruginosa strain; how it was run: as §2
Pseudomonas aeruginosa [6] = experiment: In Vitro antibacterial activity against (Pa) hyperpermeable Pseudomonas aeruginosa […] strain; how it was run: as §2
Pseudomonas aeruginosa [7] = experiment: In Vitro antibacterial activity against(Pa) Pseudomonas aeruginosa ATCC 27853; how it was run: as §2
Staphylococcus aureus [8] = experiment: In vitro antibacterial activity against Sa(II) Staphylococcus aureus ATCC 25923; how it was run: as §2
Escherichia coli [9] = experiment: In Vitro antibacterial activity against (Ec) Escherichia coli ATCC 25922; how it was run: as §2
Escherichia coli [10] = experiment: In Vitro antibacterial activity against (Ec SHV) Escherichia coli […] strain; how it was run: as §2
Escherichia coli [11] = experiment: In Vitro antibacterial activity against (Ec DC2) hyperpermeable Escherichia coli strain; how it was run: as §2
Enterococcus faecalis [12] = experiment: In Vitro antibacterial activity against (Ef) Enterococcus faecalis ATCC 29212; how it was run: as §2
Escherichia coli [13] = experiment: In Vitro antibacterial activity against (Ec L) Escherichia coli […] strain; how it was run: as §2
Escherichia coli [14] = experiment: In Vitro antibacterial activity against (Ec TEM1) Escherichia coli […] strain; how it was run: as §2
Staphylococcus aureus [15] = experiment: In vitro Anti Bacterial Activity (MIC90) against 90% of tested clinical Isolates of Staphylococcus aureus MV (20)
Clostridium perfringens = experiment: In vitro Anti Bacterial Activity (MIC90) against 90% of tested clinical Isolates of Clostridium perfringens(27)
How it was run: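 MIC90 over clinical isolates of this anaerobic species, taken from the MIC distribution. Anaerobes were tested on Wilkins-Chalgren agar with an inoculum of 10⁵ cells/mL and incubated 24–48 h at 37 °C.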

Yersinia sp. = experiment: In Vitro Anti Bacterial Activity (MIC90) against 90% of tested clinical Isolates of Yersinia species(20); conditions: Yersinia sp. (in: enterobacteria)
Staphylococcus aureus [16] = experiment: In vitro Anti Bacterial Activity (MIC90) against 90% of tested clinical Isolates of Staphylococcus aureus MS (6)
How it was run: (§3)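 Aerobic clinical isolates; MICs in Mueller Hinton 2 medium, inoculum 10⁴ cells/mL, incubated 24 h at 37 °C; MIC90 taken across isolates of each species.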

Listeria monocytogenes = experiment: In vitro Anti Bacterial Activity (MIC90) against 90% of tested clinical Isolates of Listeria monocytogenes (20)
Streptococcus agalactiae = experiment: In vitro Anti Bacterial Activity (MIC90) against 90% of tested clinical Isolates of Streptococcus agalactiaeB(21)
Bacteroides fragilis = experiment: In vitro Anti Bacterial Activity (MIC90) against 90% of tested clinical Isolates of Bacteroides fragilis(15)
How it was run: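 MIC90 over clinical anaerobe isolates; MICs in Wilkins-Chalgren agar, inoculum 10⁵ cells/mL, 24–48 h at 37 °C.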

Klebsiella pneumoniae = experiment: In Vitro Anti Bacterial Activity (MIC90) against 90% of tested clinical Isolates of Klebsiella pneumoniae(20)
How it was run: (§4)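 Over 500 clinical isolates tested in total; the line gives the isolate count. MIC90 for aerobes by dilution in Mueller Hinton 2 medium, inoculum 10⁴ cells/mL, incubated 24 h at 37 °C.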

Streptococcus pyogenes = experiment: In vitro Anti Bacterial Activity (MIC90) against 90% of tested clinical Isolates of Streptococcus pyogenes(31)
Streptococcus pneumoniae = experiment: In Vitro Anti Bacterial Activity (MIC90) against 90% of tested clinical Isolates of Streptococcus pneumoniae (23)
Moraxella catarrhalis = experiment: In vitro Anti Bacterial Activity (MIC90) against 90% of tested clinical Isolates of Branhamella catarrhalis(27)
[17] = tested on: Staphylococcus epidermidis; experiment: In vitro Anti Bacterial Activity (MIC90) against 90% of tested clinical Isolates of S. epidermidis(13); how it was run: as §3
Enterococcus faecalis [18] = experiment: In vitro Anti Bacterial Activity (MIC90) against 90% of tested clinical Isolates of Enterococcus faecalis(47); how it was run: as §3
Aeromonas = experiment: In vitro 90% of tested clinical Isolates of Aeromonas species(21); how it was run: as §4
Enterococcus faecium = experiment: In vitro Anti Bacterial Activity (MIC90) against 90% of tested clinical Isolates of Enterococcus faecium(47); how it was run: as §3
Haemophilus influenzae = experiment: In vitro Anti Bacterial Activity (MIC90) against 90% of tested clinical Isolates of Haemophilus Influenzae(21)
How it was run: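 MIC90 over clinical isolates; MICs in Haemophilus Test Medium Base with Haemophilus Test Medium Supplement, inoculum 10⁴ cells/mL, 24–48 h at 37 °C.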

## C[C@@H](O)[C@H]1C(=O)N2C(C(=O)O)=C(CSC(=S)N(C)CC(N)=O)S[C@H]12
Staphylococcus aureus [1]
  MIC: 0.12 µg/mL (≈ 0.307 µM)
Staphylococcus aureus [2]
  MIC: 0.03 µg/mL (≈ 0.0766 µM)
Staphylococcus aureus [3]
  MIC: 2 µg/mL (≈ 5.11 µM)
Escherichia coli [4]
  MIC: 8 µg/mL (≈ 20.4 µM)
Pseudomonas aeruginosa [5]
  MIC: 8 µg/mL (≈ 20.4 µM)
Pseudomonas aeruginosa [6]
  MIC: 4 µg/mL (≈ 10.2 µM)
Pseudomonas aeruginosa [7]
  MIC: > 64 µg/mL
Staphylococcus aureus [8]
  MIC: 0.12 µg/mL (≈ 0.307 µM)
Escherichia coli [9]
  MIC: 8 µg/mL (≈ 20.4 µM)
Escherichia coli [10]
  MIC: 16 µg/mL (≈ 40.9 µM)
Escherichia coli [11]
  MIC: 0.5 µg/mL (≈ 1.28 µM)
Enterococcus faecalis [12]
  MIC: 8 µg/mL (≈ 20.4 µM)
Escherichia coli [13]
  MIC: 16 µg/mL (≈ 40.9 µM)
Escherichia coli [14]
  MIC: 8 µg/mL (≈ 20.4 µM)

## CC1(C)S[C@@H]2[C@H](NC(=O)[C@H](N)c3ccc(O)cc3)C(=O)N2[C@H]1C(=O)O [AMOXICILLIN]
Staphylococcus aureus [15]
  MIC90: 32 µg/mL (≈ 87.6 µM)
Clostridium perfringens
  MIC90: 0.06 µg/mL (≈ 0.164 µM)
Yersinia sp.
  MIC90: > 64 µg/mL
Staphylococcus aureus [16]
  MIC90: 1 µg/mL (≈ 2.74 µM)
Listeria monocytogenes
  MIC90: 0.5 µg/mL (≈ 1.37 µM)
Streptococcus agalactiae
  MIC90: 0.06 µg/mL (≈ 0.164 µM)
Bacteroides fragilis
  MIC90: 32 µg/mL (≈ 87.6 µM)
Klebsiella pneumoniae
  MIC90: > 64 µg/mL
Streptococcus pyogenes
  MIC90: 0.015 µg/mL (≈ 0.041 µM)
Streptococcus pneumoniae
  MIC90: 0.015 µg/mL (≈ 0.041 µM)
Moraxella catarrhalis
  MIC90: 2 µg/mL (≈ 5.47 µM)
[17]
  MIC90: 4 µg/mL (≈ 10.9 µM)
Enterococcus faecalis [18]
  MIC90: 0.5 µg/mL (≈ 1.37 µM)
Aeromonas
  MIC90: > 32 µg/mL
Enterococcus faecium
  MIC90: 32 µg/mL (≈ 87.6 µM)
Haemophilus influenzae
  MIC90: 1 µg/mL (≈ 2.74 µM)
